The values that follow come from ChEMBL document CHEMBL1152210, “Synthesis and biological evaluation of alkoxycoumarins as novel nematicidal constituents” (Bioorg Med Chem Lett, 2008).

The LC50 is the concentration that kills 50% of the test population.

Data set [1] relates to Bursaphelenchus xylophilus. Briefly: Nematicidal activity against Bursaphelenchus xylophilus measured per cotton ball after 4 days by serial dilution method. Type of data set: functional. A digest of the protocol:
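Cotton ball (5 mm), loaded with test compound or solvent and vacuum-dried, set on 4-day Botrytis cinerea mycelia grown on Czapek-Dox agar at 21 °C. 100 µl B. xylophilus suspension (ca. 15,000/ml in distilled water) injected into the ball; dish held at 26 °C for 4 days. Mycelial consumption scored; MED is the lowest active dose by serial dilution, top dose 160 µg/ball. Survival confirmed by methylene blue staining.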

A further data set concerns Artemia salina. Briefly: Toxicity in Artemia salina after 24 hrs by serial dilution method. Particulars: in vivo. Format: organism-based.
In a further data set the test system is Oryzias latipes. Nature of the data set: Toxicity in Oryzias latipes after 24 hrs by serial dilution method. Conditions: in vivo. Type of data set: organism-based.

Active and inactive are the calls of the source. The rule behind the calls is not given here. Bounds are passed on as bounds.

As to `CCCCCCCCCCCc1cccc(O)c1`, the MED in data set [1] amounted to 5 µg. In the data set with Artemia salina, this molecule returned an LC50 of 1 ppm and an LC100 of 1.3 ppm. In the data set on Oryzias latipes, the LC50 was 3.8 ppm and the LC100 turned out to be 5 ppm.

As for `CCCCCCCCOc1cccc2oc(=O)ccc12`, the MED in data set [1] was found to be 40 µg.

`CCCCCOc1cccc2oc(=O)ccc12`: the MED in data set [1] stood at 40 µg.

Take `COc1cccc2oc(=O)ccc12`: in data set [1], the MED amounted to 20 µg. In the data set with Artemia salina, the LC50 was 30 ppm and the LC100 is 20 ppm. In the data set with Oryzias latipes, this molecule gave an LC50 of 38 ppm and an LC100 of 50 ppm.

`COc1ccc2oc(=O)ccc2c1` displayed an MED in data set [1] of 80 µg. The LC50 with Artemia salina is reported as greater than 80 ppm; with Oryzias latipes, 75 ppm. For the same molecule, the LC100 is greater than 80 ppm in the data set with Artemia salina and 100 ppm in the data set with Oryzias latipes.

In data set [1], `C/C1=C\C[C@@H]2C[C@@H](C[C@]3(CC[C@H](C)[C@@H](C)O3)O2)OC(=O)[C@@H]2CC[C@@H](O)[C@H]3OC/C(=C\C=C\[C@H](C)C1)[C@]32O` [MILBEMECTIN] had an MED of 0.6 µg. In the data set on Artemia salina, this molecule displayed an LC50 of 0.1 ppm and an LC100 of 0.6 ppm. In the data set with Oryzias latipes, the LC50 is given as 0.06 ppm and the LC100 is 0.25 ppm.

Consider `COc1cc(=O)oc2ccccc12`, for which the outcome in data set [1] was inactive. In addition, in the data set on Artemia salina, the LC50 was found to be 60 ppm and the LC100 is recorded as greater than 80 ppm. Also, in the data set on Oryzias latipes, the LC50 worked out at 75 ppm and the LC100 was found to be 100 ppm.

Molecule `CCCCCCCCCc1cccc(O)c1` came in with an MED in data set [1] of 2.5 µg. Moreover, the LC50 with Artemia salina amounted to 0.6 ppm; in the data set with Oryzias latipes it was 7.5 ppm. Further, the LC100 in the data set on Artemia salina came out at 1.3 ppm; with Oryzias latipes, 10 ppm.

For the molecule `CCOc1cccc2oc(=O)ccc12`, the MED in data set [1] worked out at 10 µg. For the same molecule, the results for the LC50 in the data set with Artemia salina and in the data set on Oryzias latipes were greater than 80 ppm and 75 ppm, respectively. In addition, the values for the LC100 in the data set on Artemia salina and in the data set on Oryzias latipes were greater than 80 ppm and 100 ppm, respectively.

The molecule `COc1cc(OC)c2ccc(=O)oc2c1` [CITROPTEN] gave an MED in data set [1] of 20 µg.

In data set [1], `O=c1ccc2c(OCc3ccccc3)cccc2o1` displayed an MED of 80 µg.

`CCCOc1cccc2oc(=O)ccc12` registered an MED in data set [1] of 20 µg.

Consider `O=c1ccc2c(O)cccc2o1`, for which the outcome in data set [1] was inactive.

With `COc1cc2ccccc2oc1=O`, in data set [1], the MED turned out to be 80 µg. In the data set on Artemia salina, this molecule displayed an LC50 greater than 80 ppm and an LC100 greater than 80 ppm. Also, in the data set with Oryzias latipes, the LC50 is given as greater than 100 ppm and the LC100 was greater than 100 ppm.

`O=C(O)/C=C/c1ccccc1O`: the result in data set [1] was inactive.

In data set [1], `O=c1ccc2ccccc2o1` [COUMARIN] had an MED of 80 µg. Besides, in the data set on Artemia salina, the LC50 was greater than 80 ppm and the LC100 is listed as greater than 80 ppm. Besides, in the data set with Oryzias latipes, the LC50 amounted to 38 ppm and the LC100 came out at 50 ppm.

Consider `CCCCOc1cccc2oc(=O)ccc12`, for which the MED in data set [1] is 40 µg.

On to `C=CCOc1cccc2oc(=O)ccc12`, for which the result in data set [1] was inactive.

In data set [1], `COc1cccc2ccc(=O)oc12` showed an MED of 80 µg. In the data set on Artemia salina, this molecule displayed an LC50 greater than 80 ppm and an LC100 greater than 80 ppm. In the data set on Oryzias latipes, this molecule displayed an LC50 of 100 ppm and an LC100 greater than 100 ppm.

In data set [1], `COc1ccc2ccc(=O)oc2c1` [HERNIARIN] registered an MED of 40 µg. Besides, the LC100 was 80 ppm with Artemia salina and 75 ppm in the data set with Oryzias latipes.
